# Measured values as given in ChEMBL document CHEMBL3045276, “Synthesis and biological activity of some novel trifluoromethyl-substituted 1,2,4-triazole and bis(1,2,4-triazole) Mannich bases containing piperazine rings” (2010).
# Experiments:
# Format in all cases: functional
# Echinochloa crus-galli [1] = assay: Herbicidal activity against Echinochloa crus-galli (barnyard grass) assessed as inhibition of seedling growth at 100 ug/mL at 28 degC
# Method in brief: (§1)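 Ten barnyardgrass seeds placed in cup over glass beads and filter paper holding 5 mL aqueous test solution (emulsified if needed); germinated 65 h at 28 ± 1 °C under light. Mean above-ground seedling height per cup measured; inhibition percentage derived.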
# [2] = system: Brassica rapa subsp. oleifera; assay: Herbicidal activity against Brassica rapa subsp. oleifera assessed as inhibition of root growth at 100 ug/mL at 28 degC
# Method in brief: (§2)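 Rape seeds soaked 4 h in distilled water, then 15 per 6 cm dish on filter paper wetted with 2 mL aqueous test solution (emulsified if needed); germinated 65 h at 28 ± 1 °C in darkness. Mean length of 10 roots per dish measured; percentage inhibition calculated against distilled-water check.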
# Sclerotinia sclerotiorum = assay: Fungicidal activity against Sclerotinia sclerotiorum in cucumber plant two seed leaves stage assessed as control efficacy from disease indices at 500 ug/mL at 18 to 30 degC and above 80%RH relative to control; conditions: read-out: GI
# Method in brief: (§3)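 Cucumber seeds germinated (soaked 2 h in water at 50 °C, kept moist 24 h at 28 °C) and grown in 1:1 vermiculite/peat; two-seed-leaf plants sprayed at 500 μg/mL, then inoculated 2 h later by spraying conidial (C. cassiicola, A. citrullina, P. cubensis), bacterial (P. syringae) or mycelial (S. sclerotiorum) suspension. Held 18-30 °C, >80% RH; four repeats; control efficacy = (CK−PT)/CK×100 from disease indices once untreated plants fully symptomatic.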
# Corynespora cassiicola = assay: Fungicidal activity against Corynespora cassiicola in cucumber plant two seed leaves stage assessed as control efficacy from disease indices at 500 ug/mL at 18 to 30 degC and above 80%RH relative to control; conditions: read-out: GI; method in brief: as §3
# [3] = system: Brassica rapa subsp. oleifera; assay: Herbicidal activity against Brassica rapa subsp. oleifera assessed as inhibition of root growth at 10 ug/mL at 28 degC; method in brief: as §2
# [4] = system: Pseudomonas amygdali pv. lachrymans; assay: Fungicidal activity against Pseudomonas syringae pv. lachrymans in cucumber plant two seed leaves stage assessed as control efficacy from disease indices at 500 ug/mL at 18 to 30 degC and above 80%RH relative to control; conditions: read-out: GI; method in brief: as §3
# Ascochyta = assay: Fungicidal activity against Ascochyta […] in cucumber plant two seed leaves stage assessed as control efficacy from disease indices at 500 ug/mL at 18 to 30 degC and above 80%RH relative to control; conditions: read-out: GI; method in brief: as §3
# Echinochloa crus-galli [5] = assay: Herbicidal activity against Echinochloa crus-galli (barnyard grass) assessed as inhibition of seedling growth at 10 ug/mL at 28 degC; method in brief: as §1
# [6] = system: Pseudoperonospora cubensis; assay: Fungicidal activity against Pseudoperonospora cubensis in cucumber plant two seed leaves stage assessed as control efficacy from disease indices at 500 ug/mL at 18 to 30 degC and above 80%RH relative to control; conditions: read-out: GI; method in brief: as §3
structure (smiles),measurement,setting,value
FC(F)(F)c1nn(CN2CCN(c3ncccn3)CC2)c(=S)n1/N=C/c1ccccc1,inhibition at 100 µg/mL,Echinochloa crus-galli [1],0%
same,inhibition at 100 µg/mL,[2],66.8%
same,inhibition of growth at 500 µg/mL,Sclerotinia sclerotiorum,41.7%
same,inhibition of growth at 500 µg/mL,Corynespora cassiicola,56.2%
same,inhibition at 10 µg/mL,[3],49.2%
same,inhibition of growth at 500 µg/mL,[4],55.8%
same,inhibition of growth at 500 µg/mL,Ascochyta,37.1%
same,inhibition at 10 µg/mL,Echinochloa crus-galli [5],0%
same,inhibition of growth at 500 µg/mL,[6],66.3%
